Measurements gathered from unrelated publications.
Compare with care: the assays were run in different laboratories.
Observed: cell growth or viability

`CC(C)OC(=O)C(C)(C)Oc1ccc(C(=O)c2ccc(Cl)cc2)cc1` has a CC50 of > 50 µM (LX-2; ATP luminescence; 48 h, serum-free).
For `CCOP(=O)(OCC)[C@@H]1C[C@H](n2cc(Cn3ccc(NC(C)=O)nc3=O)nn2)ON1C` (racemic), the CC50 was > 250 µM (human T-lymphocyte; 72 h).
`COc1ccc(NC(=O)N2CCCCN3[C@H](CN(C)S(C)(=O)=O)[C@H](c4ccc(C#Cc5ccccc5)cc4)[C@@H]3C2)cc1` gave a CC50 of > 40 µM (HEK-293T).
`CCOP(=O)(OCC)[C@@H]1C[C@H](n2cc(-c3ccccc3)nn2)ON1C` gave a CC50 of > 250 µM (human T-lymphocyte; 72 h).
With `Cc1ccc2c(c1C)NC(=O)[C@]21NN=C(c2ccccc2)S1` the CC50 was 28.6 µM (Huh-7; MTT; 24 h).
`Nc1nc(NS(=O)(=O)c2ccccc2)ncc1-c1nc2ccccc2s1` gave a CC50 of 220 µg/mL (BGM).
The CC50 of `Cc1cc(NCCc2ccccc2)nc(NC(=N)Nc2ccc(Cl)cc2)n1` is reported as 15.2 µM (Huh-7; MTT; 24 h).
With `Cc1ccc(S(=O)(=O)Nc2nc(N)c(-c3nc4ccccc4s3)c(-c3ccc(F)cc3)n2)cc1` the CC50 was 190 µg/mL (BGM).
With `COc1ccc(NC(=O)N2CCCCN3[C@H](COCCC(=O)O)[C@H](c4ccc(C#Cc5ccccc5)cc4)[C@@H]3C2)cc1` the CC50 was > 40 µM (HEK-293T).
For `NCCN(C(=O)c1ccc(Cl)cc1Cl)c1ccc(OCc2ccc(Cl)cc2)cc1`, the CC50 was 11.9 µM (Huh-7; MTT; 24 h).
The CC50 of `CCOP(=O)(OCC)[C@@H]1C[C@H](n2cc(-c3cccc(F)c3)nn2)ON1C` is reported as > 250 µM (human T-lymphocyte; 72 h).
The CC50 of `CC(C)Cn1c(=O)n(C)c(=O)c2c(-c3cncn3C)n(Cc3cccc4ccccc34)nc21` is reported as > 200 µM (Huh-7; MTT; 24 h).
`CCOP(=O)(OCC)[C@@H]1C[C@H](n2cc(C(=O)OC)nn2)ON1C` (relative stereo) has a CC50 of > 250 µM (human T-lymphocyte; 72 h).
For `C=C1CN(S(=O)(=O)c2ccc(C)cc2)CCCN(CCc2ccccc2)CCCN(S(=O)(=O)c2ccc(C)cc2)C1`, the CC50 was > 50 µM (HEK-293T; resazurin; 72 h).
`Cc1ccc(S(=O)(=O)Nc2nc(N)c(-c3nc4ccccc4s3)c(-c3ccc(Cl)cc3)n2)cc1` gave a CC50 of 190 µg/mL (BGM).
For `N=C(N)c1ccc(OCCCCCOc2ccc(C(=N)N)cc2)cc1`, the CC50 was 9.24 µM (Huh-7; MTT; 24 h).
With `CCOP(=O)(OCC)[C@@H]1C[C@H](n2cc(-c3ccc(F)cc3F)nn2)ON1C` the CC50 was ≥ 250 µM (human T-lymphocyte; 72 h).
For `O[C@@H](c1cc(C(F)(F)F)nc2c(C(F)(F)F)cccc12)[C@H]1CCCCN1`, the CC50 was 15.9 µM (Huh-7; MTT; 24 h).
`CCOP(=O)(OCC)[C@@H]1C[C@@H](n2cc(-c3ccccn3)nn2)ON1C` (racemic) gave a CC50 of > 250 µM (human T-lymphocyte; 72 h).
With `CO[C@H]1C[C@@H](C[C@H](C)[C@H]2CC(=O)[C@@H](C)/C=C(\C)[C@H](O)[C@H](OC)C(=O)[C@@H](C)C[C@@H](C)/C=C/C=C/C=C(\C)[C@H](OC)C[C@H]3CC[C@H](C)[C@](O)(O3)C(=O)C(=O)N3CCCC[C@@H]3C(=O)O2)CC[C@@H]1OCCO` (racemic) the CC50 was 15.9 µM (Huh-7; MTT; 24 h).
The CC50 of `O=C(CNc1nc(NS(=O)(=O)c2ccccc2)ncc1-c1nc2ccccc2s1)c1ccc(Cl)cc1` is reported as 220 µg/mL (BGM).
`O=C1OC[C@H]2OC(O)[C@H](O)[C@@H](O)[C@@H]2OC(=O)c2cc(O)c(O)c(O)c2-c2c(O)c(O)c3oc(=O)c4c(c(O)c(O)c5oc(=O)c2c3c54)-c2c1cc(O)c(O)c2O` (mixture of isomers) gave a CC50 of > 5000 µM (Huh-7; MTT).
With `O=C(O)c1ccc(-n2nc(-c3ccccc3O)nc2-c2ccccc2O)cc1` the CC50 was > 200 µM (Huh-7; MTT; 24 h).
`CCOP(=O)(OCC)[C@@H]1C[C@@H](n2cc(Cn3cnc4c(N)ncnc43)nn2)ON1C` (racemic) gave a CC50 of > 250 µM (human T-lymphocyte; 72 h).
The CC50 of `Cc1ccc(C(=O)CNc2nc(NS(=O)(=O)c3ccccc3)ncc2-c2nc3ccccc3s2)cc1` is reported as 170 µg/mL (BGM).
`CCOP(=O)(OCC)[C@@H]1C[C@H](n2cc(-c3nccn3C)nn2)ON1C` has a CC50 of > 250 µM (human T-lymphocyte; 72 h).
The CC50 of `CC(C)c1cc(Oc2c(Cl)cc(-n3nc(C#N)c(=O)[nH]c3=O)cc2Cl)n[nH]c1=O` is reported as > 50 µM (LX-2; ATP luminescence; 48 h, serum-free).
